H9c2 protect: cardioprotection against H2O2-induced cell death, primary screen, uHTS, H9c2 cells, ATPLite luminescence | H9c2 cardiomyocytes, H2O2 injury protection, 2 h | protection from H2O2 cell death, % at 20 µM | actives 0.63% (n = 360,000) | AID 588492, 2011;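 active means compounds giving at least 50% protection of heart cells from peroxide-induced death in the single-dose screen, raw or plate-pattern-corrected value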
UPR CHOP act: activators of apoptotic CHOP UPR arm, primary screen, cell-based, CHO-CHOP luciferase reporter, luminescence, uHTS. UPR activation; percent of tunicamycin response over DMSO baseline. activation, % at 10 µM. actives 0.34% (n = 330,000);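 active means at 10 µM dose, activation of 40% or more, normalized to positive control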
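Assay system: CHO-CHOP cells, stable luciferase reporter of PERK-eIF2a-CHOP signalling / Buffer or medium: F12 plus 10% serum / Compound dosing: one dose, 10 µM in 0.5% DMSO / Times: 6 h compound treatment, 37 °C / Technique: luciferase luminescence / Read-out: % reporter activation, DMSO baseline versus tunicamycin full activation / Benchmarks: tunicamycin and DMSO controls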
CHOP inh: inhibitors of CHOP promoter induction, primary screen, cell-based, unfolded protein response, luciferase reporter | CHO-K1 CHOP-promoter luciferase, tunicamycin-induced, 15-18 h | inhibition, % at 10 µM | actives 3.8% (n = 220,000);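 active means compounds that reduced the stress-induced luciferase reporter signal by more than about 70% of percent inhibition, limit read from the data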
iPSC survival up: enhancers of single-cell hiPSC survival, primary screen, ATPlite luminescence. 100% = ROCK inhibitor wells, 0% = DMSO. survival enhancement, % at 20 µM. actives 0.044% (n = 360,000); in the data active means survival enhancement above about 18%;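 further: cells exposed to compounds for 16 hours before the ATP read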
UPR XBP1 act: activators of adaptive XBP1 UPR arm, primary screen, cell-based, CHO-XBP1 luciferase reporter, luminescence, uHTS. IRE1-XBP1 UPR activation; percent of tunicamycin response, DMSO as zero. activation, % at 20 µM. actives 0.33% (n = 330,000). AID 463104, 2010;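 active means versus positive control, 20 µM dose yields 30% or more activation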
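Material – CHO cell line with stable XBP1 luciferase reporter · Buffer or medium – F12 plus 10% FBS · Compound – single point, 20 µM final compound, 1% DMSO · Schedule – 16-18 h cell attachment at 37 °C, then 6 h compound exposure · Signal – Steady-Glo luminescence read · Benchmarks – high control tunicamycin 10 µg/mL final, low control DMSO vehicle only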
A number is an active result; i = inactive; nt = no result given. This excerpt belongs to a sample that is enriched for hits.

SMILES | H9c2 protect | UPR CHOP act | CHOP inh | iPSC survival up | UPR XBP1 act
C[C@@H]1O[C@H](C2CCCCC2)Cc2[nH][nH]c(=O)c21 | nt | nt | nt | i | nt
C=C(C)C1CC=C(C)/C(=N/NC(=O)COc2cccc(C)c2)C1 (stereo not given) | i | i | i | i | i
CCOC(=O)c1c(-c2cccs2)csc1NC(=O)CN1CCOCC1 | i | i | 71.6 | i | i
Cc1cc(C)cc(N(CC(=O)N2CCN(c3ccccc3)CC2)S(=O)(=O)c2c(C)noc2C)c1 | i | i | 75.6 | i | i
Cc1c(C(=O)Nc2cccc([N+](=O)[O-])c2)csc1-c1ccccc1 | i | i | i | i | i
COc1ccc(NC(=O)C2CCCNC2)cc1OCC(C)C (stereo not given) | i | i | 76.7 | i | i
COc1cc(/C=N\NC(=O)C2CC3C=CC2C3)ccc1O (stereo not given) | i | i | i | i | i
O=C(/C=C\c1ccccc1)NCC(=O)N/N=C/c1ccc(O)cc1O | 65.6 | i | nt | i | i
O=C(O)C1(O)C[C@@H](O)C(O)[C@H](O)C1 (stereo not given in full) | i | nt | nt | i | nt
N#CC(Sc1ccccn1)c1ccc(Cl)cc1Cl (stereo not given) | i | i | 74 | i | i
CCOc1ccc(-n2c(N)c(-c3nc4ccccc4n3C)c3nc4ccccc4nc32)cc1 | i | i | 93 | i | i
Cc1ccc(Nc2c(-c3ccccn3)nc3ccc(C)cn23)cc1 | i | i | 80 | i | i
COc1ccc(C(=O)OCc2cc3cccc(C)c3[nH]c2=O)cc1 | i | i | 81 | i | i
OC(COc1ccc2ccccc2c1)CN1CCN(c2ccc(F)cc2)CC1 (stereo not given) | i | i | 87 | i | i
Cc1sc(-c2ccccn2)nc1OC(=O)c1ccc(Cl)c(Cl)c1 | i | i | i | 19.4 | i
COc1ccccc1OCC(=O)N/N=C/c1cccc2cccnc12 | 65 | i | nt | i | i
O=C(OC(C(=O)NCc1ccco1)C(OC(=O)c1ccccc1)C(=O)NCc1ccco1)c1ccccc1 (stereo not given) | i | i | 94.3 | i | i
CCN(CC)S(=O)(=O)c1ccc(C)c(NC(=S)N2CCN(c3ccccn3)CC2)c1 | i | i | nt | i | i
CCN1CC(c2ccccc2)C(c2ccc(Cl)cc2)=N1 (stereo not given) | i | i | 79 | i | i
COC(=O)c1ccc2nc(-c3ccc(F)cc3)c(Cc3ccsc3)n2c1 | i | nt | nt | i | nt
NC(=O)c1csc(CCNC(=O)c2ccccc2)n1 | i | nt | nt | i | nt
COc1cccc(NC(=O)c2nnn(Cc3ccc(Br)cc3F)c2N)c1 | i | i | 73 | i | i
OCc1cccc(-c2csc(C(O)(c3ccccc3)C(F)(F)F)n2)c1 (stereo not given) | i | nt | nt | i | nt
O=C(O)c1cc2nc(-c3ccccc3)cc(-c3ccccc3)n2n1 | i | i | i | i | i
Cc1ccc(OCc2ccc(C(=O)Nc3nc4ccccc4n3Cc3ccccc3)o2)c([N+](=O)[O-])c1 | i | i | 87.9 | i | i
SMILES | H9c2 protect | UPR CHOP act | CHOP inh | iPSC survival up | UPR XBP1 act
CCOC(=O)C1(COCc2ccccc2)CCCCC1=O (stereo not given) | i | nt | nt | i | nt
O=C(c1cccs1)N1CCN(Cc2nc(-c3ccccc3)no2)CC1 | i | nt | nt | i | nt
COc1ccc(CNC(=O)CC[C@H]2O[C@@H](n3cc(C)c(=O)[nH]c3=O)C[C@@H]2O)cc1 | i | nt | nt | i | nt
CC1=C(C(=O)N2CCCCCC2)CC(CC(=O)NCCc2ccccn2)C(=O)N1Cc1ccc(F)cc1 (stereo not given) | nt | nt | nt | i | nt
O=C1c2ccccc2C(c2nnnn2-c2ccc3c(c2)OCCO3)N1Cc1cccc(F)c1 (stereo not given) | nt | nt | nt | i | nt
O=C(CSc1nc(-c2ccccc2)c(-c2ccccc2)o1)Nc1nncs1 | i | i | 71.6 | i | i
Oc1ccccc1Oc1c(F)c(F)nc(N2CCCC2)c1F | i | i | 94 | i | i
CCc1cc(-c2nc(N)ncc2-c2csc(C)n2)c(O)cc1OC | i | i | i | i | i
O=C1c2ccccc2-c2nnc(-c3ccccc3)cc21 | i | i | 73 | i | i
COc1cc2c(cc1OC)C(c1ccc(-c3ccccc3Cl)o1)=NCC2 | i | i | i | i | i
COc1ccc(-c2cc(CNc3nc(NCc4ccccc4OC)nc4ccsc34)on2)cc1 | i | nt | nt | i | nt
O=C(NC(c1ccc(Cl)cc1)c1c(O)ccc2ccccc12)c1ccccc1 (stereo not given) | i | nt | 85 | i | nt
O=C(c1ccco1)N1C(=O)c2cccc3c(S(=O)(=O)N4CCCC4)ccc1c23 | i | i | 74.2 | i | i
C=C(C)C1CC=C(C)/C(=N/NC(=O)COc2ccc(Cl)cc2)C1 (stereo not given) | i | i | 86 | i | i
Cn1c(SCC(=O)Nc2cccc(F)c2)nnc1-c1cc2ccccc2o1 | i | i | 73.8 | i | i
Cc1[nH]c2ccccc2c1C1C(c2ccccc2)=NN=C(C(C)C)N1O (stereo not given) | i | i | 71.6 | i | i
CCc1ccc(N(CC)C(=O)c2ccc3c(Cl)c4c(nc3c2)CCC4)cc1 | i | i | 87 | i | i
Cn1nc(-c2ccc(Cl)cc2)c2cc(C(=O)N3CCN(c4ccccn4)CC3)sc21 | i | i | 90 | i | i
CCCOc1ccc(F)cc1-c1cc(C(=O)NCc2cccc(Cl)c2)[nH]n1 | i | nt | nt | i | nt
COc1ccc(-c2nc(CSCC(=O)N3CCN(c4cccc(C)c4)C(C)C3)c(C)o2)cc1OC (stereo not given) | i | i | 76 | i | i
CSc1nsc(SC)c1C(=O)N1CCN(S(=O)(=O)c2ccc(C)cc2)C1C(C)C (stereo not given) | 83.0 | i | i | i | i
O=c1c2ccccc2nc(/C=C/c2cccc([N+](=O)[O-])c2)n1CCO | i | i | i | i | i
COc1ccc(NC(=O)c2cc(-c3cc(C)ccc3O)n[nH]2)cc1Cl | i | i | 77.6 | i | i
CCOC(=O)c1ccc(Nc2nc(-c3cccnc3)nc3ccccc23)cc1 | i | i | 92.8 | i | i
CC(C)CCNC(=O)C(c1cccnc1)N(CCc1ccccc1)C(=O)Cn1nnc2ccccc21 (stereo not given) | i | i | i | i | i
SMILES | H9c2 protect | UPR CHOP act | CHOP inh | iPSC survival up | UPR XBP1 act
Cc1ccc(C)c(NC(=O)C2CC=CCC2C(=O)O)c1 (stereo not given) | i | i | i | i | i
Cc1cccc(-n2ncc3c(N4CCC5(CC4)OCCO5)ncnc32)c1 | i | i | i | i | i
Cc1ccc(-n2ncc3c(N4CCCC4)ncnc32)c(C)c1 | i | i | i | i | i
Cc1nc(Nc2ccc(Cl)cc2Cl)sc1C(=O)Nc1ccccc1 | i | i | i | i | i
CCC(=O)N1CCCC(C)(C(=O)Nc2ccc(OC(F)F)cc2)C1 (stereo not given) | i | nt | nt | i | nt
CC(C)=CC(=O)OCC(=O)Nc1ccc(Cl)cn1 | i | i | 75 | i | i
O=C(NCC1CCCN1S(=O)(=O)c1cccs1)c1cccc(F)c1 (stereo not given) | i | i | nt | i | i
COc1ccc(/C=N/NC(=O)c2ccc(COc3cccc4cccnc34)cc2)cc1OC | 54 | i | i | i | i
